One may read the inhibition as the relative decrease from the control value, in per cent.

Hit rate of the full screen: of about 120,000 compounds, about 20 (0.02%) were called active. The full list was thinned out, with actives kept by preference. A number with no mark means an inactive call.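 Rule for the calls: active = inhibition above 30.3% in the primary screen of four-compound pools, then above 30% when the compound was retested; inconclusive = passed the primary limit but could not be retested; inactive = the rest.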

Results on 61 compounds are retold here after PubChem BioAssay AID1242 (PCMD, 2008).

The nature of the assay: Candida albicans biofilm persister killing – 4-compound mixtures, primary screen (AID 1242).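 Note: compounds exposed to preformed 24 h biofilms for 48 h; 0% = untreated biofilm control and 100% = clotrimazole plus chlorhexidine kill blank.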 The following applies: C. albicans biofilm persisters + clotrimazole, fluorescence viability, primary screen in compound mixtures, active compounds read high; at 7.6 µM unless noted. The essentials: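 Test system: C. albicans biofilms. Buffer or medium: RPMI/MOPS medium, pH 7.0. Timing: 48 h compound exposure at 37 °C. Technique: Alamar Blue fluorescence. Evaluation: percent inhibition of biofilm viability.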
For `CC1Cc2ccccc2N1S(=O)(=O)c1ccc(Cl)nc1` (stereo unspecified), the inhibition is 14.3%.

For `Cc1cc2nc(C(F)(F)F)cc(-c3cccs3)n2n1`, the inhibition was 8.23%.

Take `COc1ccc(C(=O)C2CCCN(C(=O)c3cc4nc(C)cc(C)n4n3)C2)cc1F` (stereo unspecified): the inhibition is 16.6%.

In the case of `CCOC(=O)C1(Cc2cccc(OC)c2)CCN(C(C)COC)CC1` (stereo unspecified), the inhibition is 14.5%.

With `NCC(=O)c1cccc2ccc[n+]([O-])c12`, the inhibition is 12.9%.

Regarding `N=c1c2c3c(sc2ncn1N)CCCC3`, the inhibition was 20.4%.

As for `CCOC(=O)CN1CCC(c2ccccc2)CC1`, the inhibition is 13.7%.

As for `Cc1cc(N)n(-c2ccc(S(=O)(=O)N3CCCC3)cc2[N+](=O)[O-])n1`, the inhibition is 11.7%.

Consider `CC(=O)c1cccc(-n2nnnc2SCC(=O)NNC(=O)C2CCCCC2)c1`, for which the inhibition is 5.73%.

Regarding `C/C(=N/Nc1ccc(Cl)cc1)c1cnnc(-c2ccccc2)n1`, the inhibition was 7.24%.

As to `COc1ccc(Cl)cc1N(CC(=O)N/N=C/c1ccc(OCC(N)=O)cc1)S(C)(=O)=O`, the inhibition is 20.2%.

Regarding `S=C(NCCc1ccccc1)N1CCn2cccc2C1c1ccncc1` (stereo unspecified), the inhibition was 11.1%.

Take `COc1ccccc1C(c1nnnn1CC1CCCO1)N1CCN(c2ccccc2)CC1` (stereo unspecified): the inhibition was 29.3%.

Consider `COc1ccc(NC(=O)CSc2nnc(-c3ccccc3F)n2C2CC2)cc1S(N)(=O)=O`, for which the inhibition was 7.66%.

Take `O=C(Cn1c(N2CCN(C/C=C/c3ccccc3)CC2)nc2ccccc21)c1ccccc1`: the inhibition was 9.46%.

Turning to `CCC(C)(C)NC(=O)CN(C(=O)CCC(=O)Nc1cc(C)ccn1)c1ccc2c(c1)OCCO2`, the inhibition was 1.7%.

For the compound `Cc1ccc(OCC(=O)NC(C)c2ccccc2)c([N+](=O)[O-])n1` (stereo unspecified), the inhibition was 8.35%.

Consider `CCc1cc2c(=O)c(-c3nc4ccccc4n3C)c(CCCC(=O)O)oc2cc1OC(=O)C(C)(C)C`, for which the inhibition is 14.2%.

Take `COC(=O)Cc1ccc(NC(=S)NCc2ccco2)cc1`: the inhibition was 1.39%.

For the compound `Cc1ccc(Cl)cc1NC(=O)C1CCN(S(C)(=O)=O)CC1`, the inhibition was -19.3%.

For `CSc1nc(C)nc(C2CC2)c1C#N`, the inhibition is 26.1%.

`CCc1nc2sc(C(=O)O)c(N)c2c2c1CCCC2`: the inhibition was 17.7%.

Take `O=C1Nc2cc(Cl)c(Cl)cc2N(O)N1c1ccccc1Cl`: the inhibition was 16.7%.

As for `CC1=CC=CC2=N/C(=N\S(=O)(=O)c3ccc(F)cc3F)c3ccccc3CN12`, the inhibition was 14.1%.

Take `NNC(=O)c1cccc(COCC(F)(F)C(F)F)c1`: the inhibition is 11.2%.

Take `CC(C)(C)n1nc2c(c1NC(=O)c1cc3ccccc3o1)CSC2`: the inhibition was 8.07%.

Turning to `CC(=O)NC(=S)Nc1ccc(NC(=O)c2cccnc2)cc1`, the inhibition is 26.7%.

As to `CN(c1ccccc1)S(=O)(=O)c1ccc(Cl)c(C(=O)OCC(N)=O)c1`, the inhibition was 9.93%.

Take `COc1ccc2nc(Nc3nc(-c4ccncc4)cs3)sc2c1`: the inhibition was 12.3%.

Turning to `COCCCNC(=O)Cn1c(=O)n(Cc2ccccc2Cl)c(=O)c2cc(OC)c(OC)cc21`, the inhibition is 5.13%.

Turning to `COc1ccc(N=C(C)c2sc3ccccc3c2O)cc1`, the inhibition is 24.2%.

`Cc1ccc(Cl)c(OCC(=O)NN2CCN(C)CC2)c1`: the inhibition is 16.5%.

`CC1=C(C)CC(C(=O)NC(C)CCc2ccccc2)C(C(=O)O)C1` (stereo unspecified): the inhibition is -32%.

As for `C/C(CCc1ccccc1)=N\NC(=O)c1ccc(CN2CCOCC2)cc1`, the inhibition was 20.4%.

Regarding `COc1ccc(S(=O)(=O)N(C)CC(=O)N2CCCC2)cc1Cl`, the inhibition was 15.4%.

On to `COc1ccc(/C=N/NC(=O)CNC(=O)c2ccc(S(=O)(=O)N3CCCC3)cc2)c(OC)c1`, for which the inhibition is 1.69%.

Consider `O=C(Cc1ccc(F)cc1)N/N=C/c1ccc2c(c1)OCO2`, for which the inhibition was -22.6%.

For the compound `Cc1nnc(Nc2ccccc2F)s1`, the inhibition was 16.6%.

For `CCC(=O)c1ccc(N2CCN(C(=O)c3cc([N+](=O)[O-])ccc3F)CC2)c(F)c1`, the inhibition is -4.84%.

As to `Cn1c(SCC(=O)NC2CCCCC2)nnc1-c1ccc(N)cc1`, the inhibition is 21.9%.

With `COc1ccc(C(=O)NCC(=O)N/N=C/c2ccc([N+](=O)[O-])s2)cc1OC`, the inhibition was 20.6%.

On to `C/C(=N/OC(=O)c1c(-c2c(F)cccc2Cl)noc1C)c1cnccn1`, for which the inhibition is 10.3%.

Consider `CC(=O)N/C(=C\c1ccc(F)cc1)C(=O)NC(Cc1ccccc1)C(=O)O` (stereo unspecified), for which the inhibition is 14.6%.

Take `N#Cc1c(NCCO)ccc([N+](=O)[O-])c1NCCO`: the inhibition was 15.9%.

For `Nn1c(SCc2ccccc2)nnc1C1CCCCC1`, the inhibition was 25.1%.

Turning to `Cc1ccc(C(=O)O)cc1N1C(=O)CCCC1=O`, the inhibition is 29.3%.

`O=C(O)CC/C(=N\NC(=O)c1ccc(F)cc1)c1ccc(Br)cc1`: the inhibition was 0.26%.

`O=C1COc2ccc(C(=O)COC(=O)c3cccnc3Cl)cc2N1`: the inhibition was 3.67%.

As to `Cn1c(=O)c2c(ncn2CC(=O)N/N=C/c2cn[nH]c2-c2ccc(F)cc2)n(C)c1=O`, the inhibition was 8.1%.

Consider `CCOC(=O)c1c(CN(C)C)n(-c2ccccc2)c2cc(Br)c(O)cc12`, for which the inhibition was 6.02%.

`O=C(NCCN1CCOCC1)c1ccc2c(c1)N(Cc1ccc(Cl)cc1)CCS2`: the inhibition was -21.2%.

In the case of `Cc1cccc(NC(=S)NCCc2ccc(F)cc2)c1C`, the inhibition was 13.3%.

For `Cc1ccc(N2C(=O)SC(N(CC(=O)O)c3ccc(C)cc3)C2=O)cc1` (stereo unspecified), the inhibition is 30.1%.

Take `COc1cc(OC)c(C(=O)OCC(=O)N2CC(=O)Nc3ccccc32)cc1OC`: the inhibition was 16%.

Turning to `Cc1nn(C)c(C)c1CN(C(=O)CCc1nnc(Cc2c[nH]c3ccccc23)o1)C(C)C`, the inhibition was 21.1%.

`C/C(=N\NC(=O)c1cccnc1)c1ccc(-c2ccccc2)cc1`: the inhibition was 11.8%.

`Cc1ccc(S(=O)(=O)N(CC(=O)NN=C2CCN(C)CC2)c2ccc(F)cc2)cc1`: the inhibition was 12.2%.

`CC(CO)(CO)NC(=O)c1ccc(=O)[nH]n1`: the inhibition is 20.4%.

On to `NNC(=O)C1CC(O)CN1S(=O)(=O)c1ccc(Cl)cc1` (stereo unspecified), for which the inhibition is -0.83%.

`Cc1ccccc1NC(=O)NNC(=O)OC(C)(C)C`: the inhibition was 17.1%.

In the case of `COc1ccc(C(=O)CSc2nnnn2C)c(OC)c1`, the inhibition was 0.17%.
